Measurements: the array DNA melting data of Ke et al. (doi:10.1101/2024.01.08.574731)

How the values were obtained:
[1] = folding enthalpy; higher = less favourable; fluorescence melt of hairpins on a sequencing array, two-state fit; settings: sodium 0.088 M
In short: (§1)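 Two-state fits, bootstrapped, provided melting temperature and folding enthalpy from Cy3 fluorescence normalised to pre-quench Cy3 and to control constructs. Library hairpins with annealed Cy3 and quencher oligos were imaged on a sequenced MiSeq flow cell in 50 mM Na-HEPES pH 8.0, 25 mM NaCl, at 2.5 °C intervals up to 60 °C. Four replicates were combined with inverse-variance weighting. A 9.35 °C upward shift was applied to fitted temperatures to match UV melts.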

[2] = melting temperature; fluorescence melt of hairpins on a sequencing array, two-state fit, raised by 9.35 °C to match UV melts; settings: sodium 0.088 M
In short: as §1

| Sequence | folding enthalpy [1] [kcal/mol] | Tm [2] [°C] |
| --- | --- | --- |
| GGCAATCGAAAGATAGCC (((.(((....))).))) | -31.8 | 52.7 |
| GGCAATCGAAAGATCGCC (((.(((....))).))) | -34.7 | 51 |
| GGCAATGGAAACACTGCC ((((.((....)).)))) | -33.2 | 44 |
| GGCACAGGAAACTGTACC ((.((((....)))).)) | -29.6 | 44.3 |
| GGCACCCGAAAGGGAGCC (((.(((....))).))) | -32.6 | 68.6 |
| GGCACCGAAAGGTAGCC ((((((....))).))) | -36.9 | 61.4 |
| GGCACCGAAAGGTCCGCC ((((((....)))..))) | -20.4 | 55.2 |
| GGCACCGAAAGGTTAGCC ((((((....)))..))) | -28.9 | 50.8 |
| GGCACGGCGAAAGCCGCC (((..(((....)))))) | -8.23 | 44.6 |
| GGCACGGGAAACCATGCC ((((.((....)).)))) | -30.5 | 49.3 |
| GGCACTCCGAAAGGAGCC (((..(((....)))))) | -9.55 | 35.2 |
| GGCAGACCGAAAGGTGCC (((..(((....)))))) | -35 | 55.4 |
| GGCAGAGGAAACTTTGCC ((((.((....)).)))) | -35.5 | 48.6 |
| GGCAGCGAAAGCTAAGCC ((((((....)))..))) | -25.2 | 55.6 |
| GGCAGCGGAAACGCTGTC (.(((((....))))).) | -17.6 | 67.2 |
| GGCAGGGGAAACCCCACC ((..(((....)))..)) | -16.5 | 31.6 |
| GGCAGGGGAAACCCTGTC (.(((((....))))).) | -29.9 | 55.9 |
| GGCAGTCCGAAAGGAGCC (((..(((....)))))) | -22.1 | 47.4 |
| GGCAGTGGAAACATTGCC ((((.((....)).)))) | -41.3 | 52.2 |
| GGCAGTGGAAACGTTGCC ((((..(....)..)))) | -28.9 | 49.1 |
| GGCATACGAAAGTAGGCC (((.(((....))).))) | -47.1 | 63.4 |
| GGCATAGCGAAAGCTGCC (((..(((....)))))) | -31.4 | 59.2 |
| GGCATAGGAAACTATGCC (((((((....))))))) | -39.5 | 64.9 |

| Sequence | folding enthalpy [1] [kcal/mol] | Tm [2] [°C] |
| --- | --- | --- |
| GGCATCCGAAAGGAGCC (((.(((....)))))) | -42.6 | 55.6 |
| GGCATCGAAAGATAAGCC ((((((....)))..))) | -27.9 | 44.7 |
| GGCATCGAAAGATACGCC ((((((....)))..))) | -24.3 | 42.3 |
| GGCATCGAAAGATCAGCC ((((((....)))..))) | -25 | 39.2 |
| GGCATCGAAAGATCCGCC ((((((....)))..))) | -19.2 | 49.3 |
| GGCATCGAAAGATGGCC ((((((....))).))) | -20.1 | 58.4 |
| GGCATCGAAAGATTAGCC ((((((....)))..))) | -28.2 | 43.7 |
| GGCATCGGAAACGATACC ((.((((....)))).)) | -27.1 | 45.6 |
| GGCATCGGAAACGATGTC (.(((((....))))).) | -42.1 | 55.9 |
| GGCATCGGAAACGGTGTC (.((.((....)).)).) | -25.7 | 44.8 |
| GGCATGGGAAACCATACC ((.((((....)))).)) | -26.2 | 41 |
| GGCATTCGAAAGAAAGCC (((.(((....))).))) | -40.4 | 50.5 |
| GGCATTCGAAAGAAGGCC (((.(((....))).))) | -41.7 | 60.4 |
| GGCCAAACGAAAGTTGCC (((..(((....)))))) | -22.6 | 44 |
| GGCCAAGGAAACCTGGCC (((((.(....).))))) | -42.3 | 57.3 |
| GGCCACCCGAAAGGGGCC (((..(((....)))))) | -23.2 | 61.3 |
| GGCCACGAAAGTGGCGCC ((((((....)))..))) | -7.19 | 65.5 |
| GGCCACGAAAGTGTGCC ((((((....))).))) | -25.9 | 64 |
| GGCCACGCGAAAGCGGCC (((..(((....)))))) | -19 | 62.5 |
| GGCCAGCGAAAGCTGCC (((.(((....)))))) | -16 | 60 |
| GGCCAGCGAAAGCTTGCC (((.(((....))).))) | -50.7 | 55.5 |
| GGCCAGGCGAAAGCCGCC (((..(((....)))))) | -13.9 | 58.4 |
